CYP2C9 inh: human CYP2C9 inhibition. inhibition, % at 5 µM. CYP2C9 Supersomes, luciferin-H conversion, luminescence. P11712. actives 20% (n = 96,000);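 active means blocking of liver enzyme CYP2C9 beyond about 50% at 5 µM, limit read from the data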
Target sequence (P11712 whole entry, looked up): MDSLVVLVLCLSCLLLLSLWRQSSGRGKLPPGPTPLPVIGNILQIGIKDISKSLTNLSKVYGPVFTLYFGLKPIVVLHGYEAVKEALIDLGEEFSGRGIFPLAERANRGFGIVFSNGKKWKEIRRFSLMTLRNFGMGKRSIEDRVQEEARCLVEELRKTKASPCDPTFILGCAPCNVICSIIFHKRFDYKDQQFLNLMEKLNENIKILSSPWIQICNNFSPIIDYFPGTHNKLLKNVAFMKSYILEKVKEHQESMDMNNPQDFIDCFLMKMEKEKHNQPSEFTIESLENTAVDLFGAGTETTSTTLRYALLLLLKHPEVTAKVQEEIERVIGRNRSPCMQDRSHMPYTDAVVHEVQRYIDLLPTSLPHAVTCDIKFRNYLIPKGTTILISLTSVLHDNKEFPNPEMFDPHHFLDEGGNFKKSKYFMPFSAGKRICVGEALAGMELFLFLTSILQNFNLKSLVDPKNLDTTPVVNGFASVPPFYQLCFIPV
E coli WT exp: blocks growth of wild type E. coli BW25113. AID 710. growth inhibition, % at 100 µM. OD600 absorbance. actives 0.15% (n = 98,000);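 active means growth inhibition above about 50% at one test dose, limit read from the data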;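 further: growth measured after 20 h incubation at 37 °C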
CYP2C19 inhib: blocks human cytochrome P450 2C19. P33261. CYP2C19 Supersomes, luciferin-H EGE luminescence, 30 min. inhibition, % at 5 µM. actives 21% (n = 96,000). AID 778;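 active means CYP2C19 inhibition above a set limit at 5 µM in the primary screen, cut at about 50% in these data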;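 further: plate controls were negative control wells for no effect and 2.5 mM tranylcypromine positive control for full effect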
tolC growth inh: E. coli tolC mutant growth inhibition; E. coli BW25113 tolC mutant growth, OD615; growth inhibition, % at 10 µM (by protocol); actives 2.2% (n = 65,000); AID 573;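 active means growth inhibition at or above a cutoff equal to the mean over every tested compound plus 3 SD, cut at about 60% in these data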;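 further: growth measured after 20 h incubation at 37 °C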
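Test system: E. coli BW25113 ΔtolC::kan bacteria | Medium: Kanamycin-containing LB broth (50 µg/mL) | Dosing: One dose of 10 µM final | Times: 20 h incubation with compound, 37 °C | Detection: Optical density read at 615 nm | Read-out basis: Percent growth inhibition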
CYP2C9 activ: increases human cytochrome P450 2C9 activity; recombinant CYP2C9, luciferin-H conversion, luminescence; stronger effect = higher value; factor 1 = untreated enzyme, 0 = blocked; activation factor at 5 µM; actives 1.4% (n = 96,000); AID 1024;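 active means activation factor of 2 or more for CYP2C9 at a 5 µM dose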;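 further: 0 = sulfaphenazole-blocked wells and 1 = vehicle-only wells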
CYP2C19 activ: activators of human cytochrome P450 2C19; P33261; activation factor at 5 µM; AID 1025; recombinant CYP2C19, luciferin-H EGE luminescence; stronger effect = higher value; 0 = fully inhibited enzyme, 1 = untreated enzyme; 96,000 tested, under 10 active;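 active means activation factor of at least 2 at 5 µM in the primary screen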;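 further: 0 = wells with 2.5 mM tranylcypromine and 1 = vehicle-only wells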
The depositor's hits bear a star; x = no result shown. Hits are enriched below; roughly 29% of the tested compounds scored in any of these assays.

SMILES	CYP2C9 inh	E coli WT exp	CYP2C19 inhib	tolC growth inh	CYP2C9 activ	CYP2C19 activ
O=C1CC(N2CCN(c3ccc(S(=O)(=O)N4CCOCC4)cc3)CC2)C(=O)N1Cc1ccccc1 (stereo unspecified)	39	3	39	5	0.6	0.6
Cc1ccccc1Cn1c2ccccc2c2cnn(CC(=O)N3CCN(c4ccccc4)CC3)c(=O)c21	37	-11	62*	x	0.6	0.4
N#Cc1c2n(c3c(-c4ccccc4)ncnc13)CCC2	-9	6	6	-14	1.1	0.9
CCCCNC(=O)Cn1c(=O)oc2cc(S(=O)(=O)N3CC(C)CC(C)C3)ccc21 (stereo unspecified)	57*	-1	12	x	0.4	0.9
CC12CN3CC(C)(CN(C1)C3c1ccc(Br)cc1)C2 (stereo unspecified)	1	2	3	-3	1	1
COc1ccc(/C(O)=C2/C(=O)C(=O)N(CCN3CCOCC3)C2c2ccccn2)cc1 (stereo unspecified)	-6	-1	-3	11	1.1	1
Cc1c(C(=O)N(C)C)sc(NC(=O)c2cccc([N+](=O)[O-])c2)c1C#N	-11	-7	-23	x	1.1	1.2
Cc1cccc(OCCCC(=O)NCc2ccco2)c1	-1	1	45	x	1	0.6
O=S(=O)(NCc1cn2ccsc2n1)c1ccc(Oc2ccccc2)cc1	80*	-5	69*	1	0.2	0.3
CN1CCN(S(=O)(=O)c2cccc(C(=O)Nc3nc(-c4ccccc4)cs3)c2)CC1	36	-2	21	x	0.6	0.8
O=C(c1cc2ccccc2o1)N1CCN(S(=O)(=O)c2cccs2)CC1	29	-7	20	x	0.7	0.8
CCOC(=O)N1CCN(C(=O)CSCc2ccc(C)cc2)CC1	13	3	12	x	0.9	0.9
Clc1ccc(OCc2nnc(SCc3nc4ccccc4[nH]3)n2Cc2ccco2)cc1	62*	-4	12	54	0.4	0.9
C=CCn1cc(C(=O)NCC2CCCO2)c(=O)c2cc(S(=O)(=O)N3CCCCCC3)ccc21 (stereo unspecified)	55*	4	7	-5	0.5	0.9
O=C(Nc1cnn(Cc2ccccc2)c1)c1cc2nc(-c3ccco3)cc(C(F)(F)F)n2n1	1	-6	12	-3	1	0.9
O=C1c2ccccc2C(=O)N1CCCc1nc(-c2ccncc2)no1	43	-6	41	x	0.6	0.6
COc1cc(N2C(=O)CSC23C(=O)Nc2ccccc23)cc(OC)c1OC (stereo unspecified)	19	-4	21	3	0.8	0.8
CC(=O)c1cc(F)c(N2CCOCC2)cc1C	0	3	-7	x	1	1.1
CCOC(=O)c1nnc(-c2cccs2)nc1NC(C)C	-1	9	-2	x	1	1
CC1(C)Cn2c(nnc2-c2cccc(O)c2)S1	10	6	17	-9	0.9	0.8
CCCCCCC(=O)Nc1cc2c(C)cc(=O)oc2cc1C	-155	-1	41	x	2.5*	0.6
Cc1cc(C)nc(SCC(=O)Nc2ccc(S(=O)(=O)NC(C)(C)C)cc2)n1	58*	1	13	x	0.4	0.9
O=C(CCn1ccc2ccccc21)Nc1ccc(N2CCOCC2)cc1	28	4	55*	-1	0.7	0.4
COC(=O)c1ccc(N2CCOCC2)c(NC(=O)Nc2cccc(OC)c2)c1	71*	2	24	4	0.3	0.8
COC(=O)Oc1nsnc1N1CCOCC1	45	1	4	-22	0.6	1
SMILES	CYP2C9 inh	E coli WT exp	CYP2C19 inhib	tolC growth inh	CYP2C9 activ	CYP2C19 activ
Cc1nc(NC(=O)COc2ccccc2)sc1C(=O)Nc1cccc(Cl)c1	5	-10	-3	x	1	1
COc1cc(NC(=O)c2ccc3c(c2)OCO3)c2ncccc2c1	x	-13	x	9	x	x
O=C(CSc1nc2ccccc2o1)Nc1nc2c(s1)CCCC2	x	x	x	63*	x	x
Cc1ccc(C(=O)/C=C/c2ccc(-c3ccccc3[N+](=O)[O-])o2)cc1	58*	-23	29	x	0.4	0.7
Cc1ccc(-c2nnc(SCC(=O)NCC3CCCO3)n2C)cc1 (stereo unspecified)	2	4	-6	x	1	1.1
CC(C)COn1c(=S)[nH]c2ccccc2c1=O	27	-3	59*	x	0.7	0.4
CNC(=O)NC(=O)COC(=O)CCCOc1ccc(OC)cc1	23	1	13	-3	0.8	0.9
CCc1ccc(Nc2ncc3c(n2)CC(c2ccc(OC)cc2)CC3=O)cc1 (stereo unspecified)	79*	-1	26	x	0.2	0.7
COCCNC(=O)c1cnn2c(C(F)(F)F)cc(-c3ccc4c(c3)OCO4)nc12	36	3	19	-6	0.6	0.8
Cc1ccc(-c2ccc(CCC(=O)O)n2-c2cccc(O)c2)cc1	57*	1	44	x	0.4	0.6
CCOc1ccc(NC(=O)CCC(=O)OC)cc1	-70	-5	31	-17	1.7	0.7
FC(F)Sc1ccc(NC(=S)NCC2CCCCC2)cc1	-28	11	96*	x	1.3	0
CCC1CCCCN1C(=O)c1c[nH]c2ccc(S(=O)(=O)N(C)c3ccc(Cl)cc3)cc2c1=O (stereo unspecified)	83*	-10	74*	x	0.2	0.3
CC1=NN(c2nc(-c3ccc(Cl)cc3)cs2)C(=O)C1	60*	0	-8	x	0.4	1.1
Cc1ccc(-n2nnnc2-c2cnc(-c3cccnc3)nc2C(F)(F)F)cc1	60*	4	48	x	0.4	0.5
COc1ccc(C)cc1S(=O)(=O)Nc1ccc(F)c(Cl)c1	x	2	x	21	x	x
CCc1nnc(NC(=O)c2ccc(S(=O)(=O)N(CC)Cc3ccccc3)cc2)o1	95*	2	0	100*	0	1
CCOC(=O)C1CCN(S(=O)(=O)c2c(C)n[nH]c2C)CC1	90*	-1	88*	-5	0.1	0.1
CCOC(=O)c1[nH]c(C)c(C(=O)N2CCN(c3ccccc3)CC2)c1C	55*	11	35	3	0.5	0.7
O=S(=O)(Cc1cc(Oc2ccccc2)nc(-c2ccccc2)n1)c1ccccc1	61*	-16	59*	x	0.4	0.4
COC(=O)c1ccc(C2C(Oc3ccc(OC)cc3)C(=O)N2CCc2ccc(F)cc2)cc1 (stereo unspecified)	25	-7	56*	x	0.7	0.4
